In ChEMBL document CHEMBL1131263, “Substituted tetrahydropyrrolo[2,1-b]oxazol-5(6H)-ones and tetrahydropyrrolo[2,1-b]thiazol-5(6H)-ones as hypoglycemic agents” (1998):

Experiments:
Mus musculus [1] = assay: In vivo lowering of blood glucose levels in diabetic obese ob/ob mice by measuring postprandial blood glucose level on day 3 after 4 hours at 300 uM/kg oral dose; format: functional
In short: (§1)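 Adult male C57BL ob/ob mice, fed, grouped (6/group) and matched for blood glucose on day 0; mice under 150 mg/dL excluded. Oral dosing in the morning on days 1-3, vehicle 0.5% CMC with 0.2% Tween-80. Significance versus vehicle.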

Mus musculus [2] = assay: In vivo lowering of blood glucose levels in diabetic obese ob/ob mice by measuring postprandial blood glucose level on day 3 after 8 hours at 300 uM/kg oral dose; format: functional; in short: as §1
Mus musculus [3] = assay: In vivo lowering of blood glucose levels in diabetic obese ob/ob mice, measuring postprandial blood glucose level on day1 after 2 hours at 300 uM/kg oral dose; format: functional; in short: as §1
Mus musculus [4] = assay: In vivo lowering of blood glucose levels in diabetic obese ob/ob mice, measuring postprandial blood glucose level on day 3 after 2 hours at 300 uM/kg oral dose; format: functional; in short: as §1
[5] = lowest concentration at which glucose utilized was greater than or equal to 140% of control value tested in a glucose utilization L6 myocyte in vitro assay; format: functional, Rattus norvegicus
In short: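 Differentiated rat L6 myotubes (day 11 or 13 after plating) exposed 20 h to compound in serum-free DMEM with 15 mM glucose and 1% final DMSO. Tested in quadruplicate at 3, 10, 30, 100, 300 µM. Glucose left in the medium read by glucose oxidase. Value is the lowest concentration giving at least 40% more utilization than control.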

Mus musculus [6] = assay: In vivo lowering of blood glucose levels in diabetic obese ob/ob mice by measuring postprandial blood glucose level on day1 after 4 hours at 300 uM/kg oral dose; format: functional; in short: as §1

Structure (SMILES) | Efficacy (Mus musculus [1]) [%] | Efficacy (Mus musculus [2]) [%] | Efficacy (Mus musculus [3]) [%] | Efficacy (Mus musculus [4]) [%] | Lowest effective concentration for glucose utilization ≥140% of control [5] [µM] | Efficacy (Mus musculus [6]) [%]
O=C1CCC[C@]2(c3ccccc3)O[C@H](COc3ccc(Cl)cc3)CN12 | 50 | 54 | 42 | 10 | 30 | 29
O=C1CC[C@]2(c3ccc4c(c3)CCc3ccccc3-4)O[C@H](COc3ccc(Cl)cc3)CN12 | 56 | 45 | 31 | 51 | 30 | 38
CC(C)C(=O)N1C[C@H](COc2ccc(Cl)cc2)O[C@@H]1c1ccc(Cl)c(Cl)c1 | 24 | 6 | 32 | 20 | 30 | 21
COc1ccc([C@]23CCC(=O)N2C[C@@H](COc2ccc(Cl)cc2)O3)cc1 | -27 | 12 | -12 | -5 | 30 | 3
O=C1CC[C@]2(c3ccc(Cl)c(Cl)c3)OC(COc3ccc(Cl)cc3)CN12 (stereo partly specified) | 80 | 78 | 0 | 70 | 10 | 36
CC(=O)N1C[C@H](COc2ccc(Cl)cc2)O[C@@H]1c1ccc(Cl)cc1 | 54 | 54 | 10 | 42 | 100 | 0
O=C1CC[C@]2(c3ccccc3)O[C@H](COc3ccc(Cl)cc3)CN12 | -16 | -28 | 3 | 18 | 100 | 45
O=C1CCC[C@]2(c3ccc(Oc4ccccc4)cc3)OCCN12 | 50 | 3 | 25 | 45 | 30 | 29
OCc1cc(-c2ccc(Oc3ccccc3)cc2)no1 | 14 | 24 | 14 | 56 | 30 | 15
OCc1cc(-c2ccc(Cl)cc2)no1 | 53 | 34 | -3 | 61 | 100 | -1
O=C1CC[C@]2(c3ccc(-c4ccccc4)cc3)O[C@H](COc3ccc(Cl)cc3)CN12 | 35 | 7 | 16 | 20 | 10 | 17
CC(C)(O)c1cc(-c2ccc(Oc3ccccc3)cc2)no1 | 60 | 55 | 6 | 61 | 30 | -2
O=C1CC[C@]2(c3ccc(Oc4ccccc4)cc3)OCCN12 | -1 | -4 | -8 | -3 | 300 | 11
COc1ccc(OC[C@@H]2CN3C(=O)CC[C@]3(c3ccc(Cl)cc3)O2)cc1 | -8 | -28 | -17 | -19 | 100 | -20
O=C1CC[C@]2(c3ccc(Cl)cc3)OCCN12 | 28 | 11 | 21 | 23 | >1000 | 7
O=C1CC[C@]2(c3ccc(Cl)cc3)SCCN12 | 64 | 68 | 16 | 57 | 300 | 2
O=C1CC[C@]2(c3cccnc3)O[C@H](COc3ccc(Cl)cc3)CN12 | 22 | 35 | 22 | 1 | 300 | 20
COC(=O)N1C[C@H](COc2ccc(Cl)cc2)O[C@@H]1c1ccc(Cl)c(Cl)c1 | 19 | -9 | 13 | 25 | 30 | 40
O=C1CC[C@]2(c3ccc4oc5ccccc5c4c3)O[C@H](COc3ccc(Cl)cc3)CN12 | 16 | 7 | -25 | 8 | 30 | -43
O=C1CC[C@]2(c3ccc(F)cc3)O[C@H](COc3ccc(Cl)cc3)CN12 | 60 | 38 | -2 | 67 | 30 | 19
O=C1CC[C@]2(c3ccc4ccccc4c3)O[C@@H](COc3ccc(Cl)cc3)CN12 | 7 | 8 | -6 | 13 | >300 | -11
CC(=O)N1C[C@@H](COc2ccc(Cl)cc2)O[C@@H]1c1ccc(Cl)c(Cl)c1 | 70 | 61 | 8 | 69 | 30 | 26
O=C1CC[C@]2(c3ccc(Cl)cc3)S[C@H](COc3ccc(Cl)cc3)CN12 | 9 | 11 | 28 | -11 | >300 | 14

Structure (SMILES) | Efficacy (Mus musculus [1]) [%] | Efficacy (Mus musculus [2]) [%] | Efficacy (Mus musculus [3]) [%] | Efficacy (Mus musculus [4]) [%] | Lowest effective concentration for glucose utilization ≥140% of control [5] [µM] | Efficacy (Mus musculus [6]) [%]
O=C1CC[C@]2(c3ccc(Cl)c(Cl)c3)OC(COc3ccc(Cl)cc3)CN12 (single isomer, unassigned) |  |  |  |  | >300 | 
Cc1c(C)c2c(c(C)c1O)CCC(C)(COc1ccc(CC3SC(=O)NC3=O)cc1)O2 (stereo unspecified) [TROGLITAZONE] |  |  |  |  | 30 | 
O=C1CC[C@]2(c3ccc(F)cc3)O[C@@H](COc3ccc(Cl)cc3)CN12 |  |  |  |  | >300 | 
CS(=O)(=O)N1C[C@@H](COc2ccc(Cl)cc2)O[C@@H]1c1ccc(Cl)cc1 | 55 | 22 | -10 | 11 | 30 | 18
O=C(Nc1ccccc1)N1C[C@@H](COc2ccc(Cl)cc2)O[C@@H]1c1ccc(Cl)c(Cl)c1 |  |  |  |  | 30 | 
CC(C)(C)c1cc(CO)on1 |  |  |  |  | >300 | 
COCc1cc(-c2ccc(Cl)cc2)no1 |  |  |  |  | 100 | 
Clc1ccc(OCc2cc(-c3ccc(Cl)cc3)no2)cc1 |  |  |  |  | >300 | 
CN(C)C(=N)NC(=N)N.Cl [METFORMIN HYDROCHLORIDE] |  |  |  |  | 1000 | 
C/N=C(\S)N1CCO[C@@H]1c1ccc(Cl)cc1 |  |  |  |  | >300 | 
OCc1cc(-c2ccc(Cl)cc2Cl)no1 |  |  |  |  | 300 | 
CC(=O)N(C[C@@H]1CN2C(=O)CC[C@]2(c2ccc(Cl)cc2)O1)c1ccc(Cl)cc1 |  |  |  |  | >300 | 
O=C1CCC[C@]2(c3ccc(Oc4ccccc4)cc3)O[C@H](COc3ccc(Cl)cc3)CN12 |  |  |  |  | 100 | 
O=C1CC[C@]2(c3ccc(Cl)cc3)O[C@H](CO)CN12 |  |  |  |  | >300 | 
CC(C)(C)OC[C@@H]1CN2C(=O)CC[C@]2(c2ccc(Cl)cc2)O1 |  |  |  |  | 300 | 
CNC(=O)N1CCO[C@@H]1c1ccc(Cl)cc1 |  |  |  |  | >300 | 
O=C1CC[C@]2(c3ccc(Cl)c(Cl)c3)O[C@@H](CSc3ccc(Cl)cc3)CN12 |  |  |  |  | 100 | 
CC(C)(C)[C@]12CCC(=O)N1C[C@H](COc1ccc(Cl)cc1)O2 |  |  |  |  | >300 | 
CC(=O)N1CCS[C@@H]1c1ccc(Cl)cc1 |  |  |  |  | >300 | 
O=C1CC[C@]2(C3CCCCC3)O[C@@H](COc3ccc(Cl)cc3)CN12 |  |  |  |  | >300 | 
OCCc1cc(-c2ccc(Cl)cc2)no1 |  |  |  |  | 100 | 
COC(=O)c1cc(CO)on1 |  |  |  |  | >300 | 
CS(=O)(=O)N1C[C@H](COc2ccc(Cl)cc2)O[C@@H]1c1ccc(Cl)c(Cl)c1 |  |  |  |  | 30 | 
